ChEMBL document CHEMBL2074208, “P-glycoprotein inhibition by glibenclamide and related compounds” (Pflugers Arch, 1999)

Tests used:
[1] = target: Multidrug resistance protein 1a (Rattus norvegicus) (UniProt Q6PSM0); assay: TP_TRANSPORTER: increase in Colchicine intracellular accumulation (Colchicine: 0.035 uM, BM-223: 100 uM) in CC531mdr+ cells; format: functional, cell-based
In short: (§1)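 CC531mdr+ monolayers were grown to confluence and kept colchicine-free for ≥12 h. They were preincubated 10 min at 37 °C in buffer A (pH 7.4) with inhibitor or 0.1% DMSO, then incubated 60 min in buffer A with [³H]colchicine (2.5 µCi/ml; 35 nM colchicine) plus the same additions. After an ice-cold wash, radioactivity was extracted with 0.1 N HNO₃ and counted. Accumulation is given as % of the no-inhibitor control; n≥3.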

[2] = target: T1, ATP-dependent translocase ABCB1 (Homo sapiens, UniProt P08183); assay: TP_TRANSPORTER: inhibition of Azidopine photoaffinity labelling (Azidopine: 0.16 uM, BM-223: 100 uM) in membranes from CEM/VBL600 cells; settings: cem/vbl600, 100 µM
T1 sequence (P08183 whole entry): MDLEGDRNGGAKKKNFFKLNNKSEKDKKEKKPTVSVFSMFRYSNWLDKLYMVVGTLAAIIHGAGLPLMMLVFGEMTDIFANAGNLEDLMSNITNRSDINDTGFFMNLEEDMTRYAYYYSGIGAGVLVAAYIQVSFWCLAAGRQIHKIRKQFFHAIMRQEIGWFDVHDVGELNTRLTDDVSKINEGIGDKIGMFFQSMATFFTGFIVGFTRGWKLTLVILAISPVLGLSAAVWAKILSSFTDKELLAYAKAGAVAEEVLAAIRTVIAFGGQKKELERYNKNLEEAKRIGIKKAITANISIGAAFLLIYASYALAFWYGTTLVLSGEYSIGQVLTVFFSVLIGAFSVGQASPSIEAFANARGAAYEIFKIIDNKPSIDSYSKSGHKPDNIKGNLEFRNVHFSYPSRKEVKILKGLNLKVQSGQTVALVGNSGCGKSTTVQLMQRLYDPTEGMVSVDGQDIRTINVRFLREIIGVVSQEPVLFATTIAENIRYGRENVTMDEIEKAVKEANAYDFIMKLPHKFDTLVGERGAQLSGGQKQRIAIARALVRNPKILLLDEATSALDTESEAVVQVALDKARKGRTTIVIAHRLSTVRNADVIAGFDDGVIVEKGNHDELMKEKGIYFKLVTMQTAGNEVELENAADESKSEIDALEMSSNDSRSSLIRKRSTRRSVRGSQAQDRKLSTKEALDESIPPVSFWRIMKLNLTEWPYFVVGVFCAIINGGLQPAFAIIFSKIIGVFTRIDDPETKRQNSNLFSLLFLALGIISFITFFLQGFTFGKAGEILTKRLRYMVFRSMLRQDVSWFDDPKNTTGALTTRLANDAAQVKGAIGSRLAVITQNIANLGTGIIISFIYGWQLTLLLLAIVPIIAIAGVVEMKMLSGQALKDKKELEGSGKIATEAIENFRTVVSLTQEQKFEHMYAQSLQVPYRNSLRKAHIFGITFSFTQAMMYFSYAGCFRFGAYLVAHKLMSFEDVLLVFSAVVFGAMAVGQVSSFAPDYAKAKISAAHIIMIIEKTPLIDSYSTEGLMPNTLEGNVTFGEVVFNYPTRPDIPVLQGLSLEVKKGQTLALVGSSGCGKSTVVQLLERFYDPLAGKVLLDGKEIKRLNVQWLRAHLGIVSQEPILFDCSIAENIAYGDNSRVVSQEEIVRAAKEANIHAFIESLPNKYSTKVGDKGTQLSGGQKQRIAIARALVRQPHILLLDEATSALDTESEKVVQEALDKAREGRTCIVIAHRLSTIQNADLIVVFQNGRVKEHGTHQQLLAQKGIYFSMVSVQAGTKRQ

[3] = target: T1, ATP-dependent translocase ABCB1; assay: TP_TRANSPORTER: increase in Colchicine intracellular accumulation (Colchicine: 0.0175 uM, BM-223: 100 uM) in CEM/VBL600 cells; format: functional, cell-based; settings: cem/vbl600, 100 µM
In short: (§2)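 1.5×10⁶ viable cells were preincubated 10 min at 37 °C with inhibitor or 0.1% DMSO. [³H]colchicine (final 1.25 µCi/ml; 17.5 nM) was added for 60 min at 37 °C. Cells were pelleted at 4 °C, washed ice-cold and counted by scintillation. Uptake is given as % of the no-inhibitor control; n≥3.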

[4] = target: Multidrug resistance protein 1a (Rattus norvegicus) (UniProt Q6PSM0); assay: TP_TRANSPORTER: increase in Glibenclamide intracellular accumulation (Glibenclamide: 0.0525 uM, BM-223: 100 uM) in CC531mdr+ cells; format: functional, cell-based
In short: (§3)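 Confluent CC531mdr+ monolayers, held colchicine-free ≥12 h, were preincubated 10 min at 37 °C in buffer A with inhibitor or 0.1% DMSO. They were then exposed 60 min to [³H]glibenclamide (2.5 µCi/ml; 52.5 nM glibenclamide) with inhibitor. After an ice-cold buffer wash, acid extraction (0.1 N HNO₃) and scintillation counting, uptake was expressed as % of the inhibitor-free control; n≥3.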

[5] = target: T1, ATP-dependent translocase ABCB1; assay: TP_TRANSPORTER: increase in Colchicine intracellular accumulation (Colchicine: 0.0175 uM, Vinblastine: 100 uM) in CEM/VBL600 cells; format: functional, cell-based; settings: cem/vbl600, 100 µM; in short: as §2
[6] = target: Multidrug resistance protein 1a (Rattus norvegicus) (UniProt Q6PSM0); assay: TP_TRANSPORTER: increase in Glibenclamide intracellular accumulation (Glibenclamide: 0.0525 uM, Vinblastine: 100 uM) in CC531mdr+ cells; format: functional, cell-based; in short: as §3
[7] = target: Multidrug resistance protein 1a (Rattus norvegicus) (UniProt Q6PSM0); assay: TP_TRANSPORTER: increase in Colchicine intracellular accumulation (Colchicine: 0.035 uM, Vinblastine: 100 uM) in CC531mdr+ cells; format: functional, cell-based; in short: as §1
[8] = target: Multidrug resistance protein 1a (Rattus norvegicus) (UniProt Q6PSM0); assay: TP_TRANSPORTER: increase in Colchicine intracellular accumulation (Colchicine: 0.035 uM, BM-208: 100 uM) in CC531mdr+ cells; format: functional, cell-based; in short: as §1
[9] = target: T1, ATP-dependent translocase ABCB1; assay: TP_TRANSPORTER: inhibition of Azidopine photoaffinity labelling (Azidopine: 0.16 uM, BM-208: 100 uM) in membranes from CEM/VBL600 cells; settings: cem/vbl600, 100 µM
[10] = target: T1, ATP-dependent translocase ABCB1; assay: TP_TRANSPORTER: increase in Colchicine intracellular accumulation (Colchicine: 0.0175 uM, BM-208: 100 uM) in CEM/VBL600 cells; format: functional, cell-based; settings: cem/vbl600, 100 µM; in short: as §2
[11] = target: Multidrug resistance protein 1a (Rattus norvegicus) (UniProt Q6PSM0); assay: TP_TRANSPORTER: increase in Glibenclamide intracellular accumulation (Glibenclamide: 0.0525 uM, BM-208: 100 uM) in CC531mdr+ cells; format: functional, cell-based; in short: as §3
[12] = target: Multidrug resistance protein 1a (Rattus norvegicus) (UniProt Q6PSM0); assay: TP_TRANSPORTER: increase in Colchicine intracellular accumulation (Colchicine: 0.035 uM, Glibenclamide: 100 uM) in CC531mdr+ cells; format: functional, cell-based; in short: as §1
[13] = target: T1, ATP-dependent translocase ABCB1; assay: TP_TRANSPORTER: increase in Colchicine intracellular accumulation (Colchicine: 0.0175 uM, Glibenclamide: 100 uM) in CEM/VBL600 cells; format: functional, cell-based; settings: cem/vbl600, 100 µM; in short: as §2

Sequence of Multidrug resistance protein 1a (Rattus norvegicus) (Q6PSM0 as listed by the source): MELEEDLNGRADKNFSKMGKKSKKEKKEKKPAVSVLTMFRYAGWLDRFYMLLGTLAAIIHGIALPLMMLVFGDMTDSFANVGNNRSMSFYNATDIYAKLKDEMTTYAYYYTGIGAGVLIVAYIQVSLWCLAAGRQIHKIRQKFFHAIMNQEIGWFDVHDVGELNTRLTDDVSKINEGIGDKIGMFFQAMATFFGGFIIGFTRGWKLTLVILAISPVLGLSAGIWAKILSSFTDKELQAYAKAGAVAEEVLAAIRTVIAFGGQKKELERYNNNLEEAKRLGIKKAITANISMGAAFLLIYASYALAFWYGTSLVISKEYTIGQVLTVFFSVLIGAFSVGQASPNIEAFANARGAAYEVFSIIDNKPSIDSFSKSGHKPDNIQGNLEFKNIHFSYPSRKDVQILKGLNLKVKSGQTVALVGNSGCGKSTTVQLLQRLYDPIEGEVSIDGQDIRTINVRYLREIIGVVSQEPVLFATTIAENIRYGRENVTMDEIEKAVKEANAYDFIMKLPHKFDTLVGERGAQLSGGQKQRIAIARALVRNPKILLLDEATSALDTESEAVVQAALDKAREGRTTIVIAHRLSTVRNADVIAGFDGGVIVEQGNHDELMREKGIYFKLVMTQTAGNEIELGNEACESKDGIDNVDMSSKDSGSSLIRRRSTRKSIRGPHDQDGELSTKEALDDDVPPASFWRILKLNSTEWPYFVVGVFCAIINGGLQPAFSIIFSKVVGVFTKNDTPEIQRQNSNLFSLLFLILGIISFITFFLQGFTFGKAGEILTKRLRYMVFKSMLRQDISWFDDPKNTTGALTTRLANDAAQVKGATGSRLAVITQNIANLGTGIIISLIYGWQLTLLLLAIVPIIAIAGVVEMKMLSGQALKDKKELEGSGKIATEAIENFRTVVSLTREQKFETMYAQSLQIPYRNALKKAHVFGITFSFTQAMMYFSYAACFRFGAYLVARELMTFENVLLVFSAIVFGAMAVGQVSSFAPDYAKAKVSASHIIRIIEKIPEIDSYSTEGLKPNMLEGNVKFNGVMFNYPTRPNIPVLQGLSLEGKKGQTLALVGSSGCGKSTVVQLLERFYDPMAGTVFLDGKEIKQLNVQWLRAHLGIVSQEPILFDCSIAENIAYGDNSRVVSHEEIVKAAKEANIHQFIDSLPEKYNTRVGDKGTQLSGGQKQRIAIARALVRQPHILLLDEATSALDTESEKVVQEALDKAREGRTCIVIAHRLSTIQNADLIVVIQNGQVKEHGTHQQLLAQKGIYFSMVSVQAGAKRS

With `COc1ccc(Cl)cc1C(=O)NCCc1ccc(S(=O)(=O)N/C(=N/C#N)NC2CCC(C)CC2)cc1` (centres undefined) the Activity [1] was “inhibitor [+]”, the Activity [2] was “inhibitor [+]” and the Activity [3] was “inhibitor [+]”. The Activity [4] was “inhibitor [+]”.

`CC[C@]1(O)C[C@@H]2CN(CCc3c([nH]c4ccccc34)[C@@](C(=O)OC)(c3cc4c(cc3OC)N(C)[C@H]3[C@@](O)(C(=O)OC)[C@H](OC(C)=O)[C@]5(CC)C=CCN6CC[C@]43[C@@H]65)C2)C1` [VINBLASTINE] was tested, and the Activity [5] was “inhibitor [+]”, the Activity [6] was “inhibitor [+]” and the Activity [7] was “inhibitor [+]”.

For `COc1ccc(Cl)cc1C(=O)NCCc1ccc(S(=O)(=O)N/C(=N/C#N)NC2CCCCC2)cc1`, the Activity [8] was “inhibitor [+]”, the Activity [9] was “inhibitor [+]” and the Activity [10] was “inhibitor [+]”. The Activity [11] was “inhibitor [+]”.

For `COc1ccc(CCN(C)CCCC(C#N)(c2ccc(OC)c(OC)c2)C(C)C)cc1OC` (centres undefined), the Activity [6] was “inhibitor [+]”.

With `COc1ccc(Cl)cc1C(=O)NCCc1ccc(S(=O)(=O)NC(=O)NC2CCCCC2)cc1` [GLYBURIDE] the Activity [12] was “inhibitor [+]” and the Activity [13] was “inhibitor [+]”.
